TbMetRS inhib: Trypanosoma brucei MetRS inhibition. purified T. brucei MetRS, ATP depletion, Kinase-Glo luminescence. inhibition, % at 11.9 µM. actives 0.4% (n = 360,000);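 active means inhibition above a per-plate cutoff of the control wells' mean inhibition plus 3 SD, cut at about 5.5% in these data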
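Material: parasite MetRS enzyme / Replication: singlicate, one well per compound / Signal: luminescence of leftover ATP / Schedule: 2 h aminoacylation at 25 °C after 15 min preincubation / Medium: HEPES-MgCl2-KCl buffer plus DTT, spermine, BSA, pyrophosphatase / Doses: 11.9 µM single point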
SKN-1 inh: inhibitors of C. elegans SKN-1; inhibition, % at 21.8 µM; C. elegans VP596 Pgst-4::GFP/RFP ratio, acrylamide-induced, 24 h; actives 0.49% (n = 360,000);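 active means interference check ratio from 0.5 to 1.5 plus GFP to RFP signal ratio inhibition reaching or exceeding a fixed threshold, cut at about 30% in these data, passing the limit was not always enough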
Arr AP2 block: inhibitors of human beta-arrestin and AP2 interaction; actives 0.31% (n = 340,000); FITC-arrestin peptide / GST-AP2 beads, flow cytometry; AP2 beta2 appendage carries R879A mutation; inhibition, % at 10 µM;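 active means inhibition above a set limit, near 3 SD of compounds lacking own fluorescence, cut at about 54% in these data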
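System: GST-AP2 R879A glutathione beads. Medium: PBS with 0.05% Tween 20 and 0.1% BSA. Also added: FITC-arrestin peptide, 50 nM. Incubation: 12 min plus 1 h, RT. Measured by: high-throughput flow cytometry of beads, ex 488, em 535 nm. Evaluation: percent drop in bead-associated FITC signal.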
MT1-MMP act inh: inhibitors of human MT1-MMP activation. AID 651647. P50281. HT1080 RFP-PRO-GFP cells, GFP/RFP ratio fluorescence, overnight; percent of plate control window, DMSO zero. actives 0.061% (n = 360,000). GFP/RFP ratio change, % at 20 µM;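 active means GFP/RFP ratio change of at least 30% with cell ATP level not reduced by more than half and red fluorescence within 50% of control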
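Test system: HT1080 cells expressing an RFP-PRO-GFP fluorescent reporter construct / Compound dosing: single-point 20 µM compound, 1% DMSO / Schedule: cells overnight before dosing, compound overnight, 37 °C, 5% CO2 / Evaluation: GFP/RFP fluorescence ratio / Control set: DMSO and RFP-L50D-GFP cell wells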
Rin1-Abl PPI inh: inhibitors of human Rin1-Abl protein interaction; P00519+Q13671; TR-FRET Rin1/Abl binding, biochemical; inhibition, % at 7.35 µM; AID 588664; actives 0.4% (n = 360,000); in the data active means inhibition above about 5%, passing the limit was not always enough
A number is an active result; . = inactive; / = not tested or not shown. This is a sample that favours compounds with a hit; in the whole collection about 1.6% have one here.

SMILES | TbMetRS inhib | SKN-1 inh | Arr AP2 block | MT1-MMP act inh | Rin1-Abl PPI inh
O=C(NC1CCCC1)C1C(c2ccc(C(F)(F)F)cc2)=Nc2ccccc2N1C(=O)c1ccccc1 (stereo not given) | . | . | / | . | /
Cc1cc(C)c(NC(=O)COC(=O)C2CCN(c3ccc(C(F)(F)F)cn3)CC2)c(Cl)c1 | . | 36 | . | . | .
COCC(=O)N[C@H]1C=C[C@@H](CC(=O)OC)O[C@@H]1CO | . | . | / | . | /
Fc1ccc(CSc2nnc(-c3ccco3)o2)cc1 | . | 71 | . | . | .
CC1CCCN(C(=O)COC(=O)Cc2c[nH]c3ccccc23)C1 (stereo not given) | . | . | . | . | .
CCOc1cccc2cc(C(=O)N3CCc4ccccc43)c(=O)oc12 | . | 47 | . | . | .
Cc1ccc2c([N+](=O)[O-])cccc2n1 | . | . | . | . | .
CC(C)c1ccc(N(CC(=O)Nc2ccc(S(=O)(=O)N3CCOCC3)cc2)S(C)(=O)=O)cc1 | . | 40 | . | . | .
CC(C)(C)C(C(=O)NC1CCCC1)N1CCN(c2ncccc2C#N)CC1 (stereo not given) | . | . | / | . | /
O=C(O)c1cccc(Cn2c(Cl)c(/C=N/NC(=O)c3ccccc3)sc2=O)c1 | . | . | . | . | .
CCOCC(=O)Nc1ccc(C)c(Cl)c1 | . | 36 | . | / | .
O=C(NC1CCN(C(=S)Nc2ccc(Cl)cc2)CC1)c1ccco1 | . | 47 | . | . | .
O=C(NC1CCCC1)C1C(c2ccc(C(F)(F)F)cc2)=Nc2ccccc2N1C(=O)c1ccco1 (stereo not given) | . | 41 | / | . | /
Cc1ccc(-c2nc(=S)c3c(n2CCN2CCOCC2)CC(C)(C)OC3)cc1 | . | 36 | . | . | .
NC(=O)C1CCCN(C(=O)NC2CCCCC2)C1 (stereo not given) | . | 40 | . | . | .
Cc1ccccc1C(=O)Nc1ccc(-c2nc3ccc(C(=O)c4ccccc4)cc3[nH]2)cc1 | . | . | . | . | 8.5
CC1(C(=O)O)CCCN1C(=O)c1ccco1 (stereo not given) | . | . | / | . | .
Brc1ccc(CSc2nnc(-c3ccco3)o2)cc1 | . | 94 | . | . | .
Cc1cc(-c2csc(NC(=O)c3ccc(=O)n(C)n3)n2)c(C)n1CC1CCCO1 (stereo not given) | . | 39 | . | . | .
CC(=O)Nc1cncc(-c2cccc(S(C)(=O)=O)c2)n1 | . | . | / | . | .
COCC(=O)NCCc1nc2ccccc2[nH]1 | . | . | . | . | .
CCC(C)(C)NC(=O)C(c1cccn1C)N(C(=O)Cn1nnc2ccccc21)c1ccc(OC)cc1OC (stereo not given) | . | 43 | . | . | .
Cc1ccc(C2=NN(S(C)(=O)=O)C(c3ccc4c(c3)OCO4)C2)cc1 (stereo not given) | . | 38 | . | . | .
CCc1nc2ccc(C(=O)NCCOc3ccc(OC)cc3)cn2c1N(CC)CCN(C)C | . | . | / | . | .
CCN1C(=O)C(CC(=O)Nc2ccc(OC)cc2)N(Cc2ccc(OC)c(OC)c2)C1=S (stereo not given) | . | . | . | . | .
SMILES | TbMetRS inhib | SKN-1 inh | Arr AP2 block | MT1-MMP act inh | Rin1-Abl PPI inh
Clc1ccc(Nc2ncnc3ccc(Br)cc23)cc1 | . | 36 | . | . | .
Cn1ncc2c(Nc3ccccc3Cl)nc(Cl)nc21 | . | . | . | . | .
Clc1ccc2oc(-c3cccnc3)nc2c1 | . | 50 | . | . | .
Cc1ccc2c([N+](=O)[O-])c(C)ccc2n1 | . | 35 | . | . | .
CC(=O)Nc1cc(C(F)(F)F)ccc1OCC1CCCO1 (stereo not given) | . | 37 | . | . | .
COc1ncccc1-c1nnn(-c2ccc(Cl)c(Cl)c2)n1 | . | . | / | . | .
Cc1ccc(N2CCN(C(=O)C(=O)c3cccc([N+](=O)[O-])c3)CC2)cc1 | . | . | / | . | /
COc1ccccc1NC(=O)COC(=O)c1cc2c(s1)CCC2 | . | . | . | . | .
N#Cc1c(NC(=O)c2ccccc2Cl)n(Cc2ccccc2)c2nc3ccccc3nc12 | 6.8 | . | . | . | .
Cc1ccc(CSc2nnc(-c3ccco3)o2)cc1 | . | 82 | . | . | .
CC1(C(=O)NS(=O)(=O)c2cccc(F)c2)CCN1C(=O)CCC1CCCC1 (stereo not given) | . | . | / | . | .
COc1ccc(C(=O)Nc2ccc(NC(=O)c3ccco3)cc2)cc1 | . | . | . | . | .
COc1ccc(NC(=O)c2cc(-c3cc(C)cc(F)c3)n[nH]2)cc1OC | . | . | / | . | .
Cc1cc(-c2csc(NC(=O)c3ccc(=O)[nH]c3)n2)c(C)n1Cc1ccco1 | . | . | . | . | 8.3
CSc1nsc(SCc2ccc(F)cc2)n1 | . | 60 | . | . | .
O=C(Nc1ccc(Br)c(Cl)c1)c1ccco1 | . | 86 | . | . | .
C[C@@H]1CN([C@H](C)CO)C(=O)CCCn2nncc2CO[C@H]1CN(C)Cc1cccnc1 | . | . | / | . | .
CN1CCN(C2=C(Cl)C(=O)C(c3cnc(N4CCCCC4)s3)=C(Cl)C2=O)CC1 | . | . | 107 | . | .
CC1=C(C(=O)c2ccccc2)C(c2cn(-c3ccccc3)nc2-c2ccc(Cl)cc2)NC(=S)N1 (stereo not given) | . | 38 | . | . | .
O=C(N/N=C\c1ccc(F)cc1)c1ccc(F)cc1 | . | . | . | . | .
O=C1CCCC(O)=C1N=Nc1ccc2c(c1)OCO2 | . | . | . | . | .
CCCCCCCCCCCCCCCC[N+](C)(C)CCl | . | 38 | . | . | .
Cn1c(=O)c2c(nc(NCC3CCCC(CN)C3)n2Cc2ccc(Cl)cc2Cl)n(C)c1=O (stereo not given) | . | . | . | . | .
Cc1onc(-c2ccccc2)c1C(=O)N1CCC(C)(C(=O)O)C1 (stereo not given) | . | . | / | . | .
O=C1c2ccccc2C(=O)c2c(NCc3cccnc3)cccc21 | . | 43 | . | . | .
CC1(c2nnnn2-c2ccc3c(c2)OCCO3)CCC(=O)N1CC(F)(F)F (stereo not given) | . | . | / | . | /
CCCCOc1ccc(S(=O)(=O)NC(=O)C2(C)CCN2C(=O)CCc2ccccc2)cc1 (stereo not given) | . | . | / | . | .
Cc1ccccc1-n1nc2c(c1NC(=O)c1ccc3c(c1)OCO3)CS(=O)(=O)C2 | . | . | . | . | .
